Test system: MS2 coat protein
Test: apparent Kd, MS2 coat protein; higher = weaker binding; RNA-MaP array; FMN 200 µM where present
How it was run: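 Green signal was scaled to red-channel RNA signal and control-cluster median Fmax, and the apparent Kd was taken as the median of filtered per-cluster binding-curve fits. The binding series used SNAP-549-labelled MS2 coat protein from 0.7 or 1.5 nM, doubling to 3 µM, on designs transcribed by stalled E. coli RNA polymerase on Illumina sequencing-chip clusters. Each series ran without and then with constant ligand in 100 mM Tris-HCl pH 7.5, 80 mM KCl, 4 mM MgCl2, BSA, DTT, yeast tRNA and Tween-20.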

[1] = designed as: OFF switch for flavin mononucleotide, no ligand
[2] = ligand present: flavin mononucleotide, designed as: OFF switch for flavin mononucleotide
[3] = designed as: ON switch for flavin mononucleotide, no ligand
[4] = ligand present: flavin mononucleotide, designed as: ON switch for flavin mononucleotide

| Sequence | apparent Kd [1] [nM] | apparent Kd [2] [nM] | apparent Kd [3] [nM] | apparent Kd [4] [nM] |
| --- | --- | --- | --- | --- |
| ACAGUAUAUGUAGGAUAUCAUUGGCUAGGUAGGUGAGAAGGGCAUAGUACAUGAGGAUCACCCAUGUGUUGGUCCUCGCAGAAA | 634 | 380 |  |  |
| CCAUAAAAGAUCCAUUUUUACAACAUGAGGAUCACCCAUGUGCAGGAUAUCGUGAAAGUAAAAUACGAGAAGGGCAAGAACUGC | 106 | 130 |  |  |
| UUGUUAUAUGUAGGAUAUGCAUAUUAUUAUUAUGCAGAAGGACAUGAGGAUCACCCAUGUAUGUUGUUGUUAUAUAUUAUAUAU | 24.8 | 27.8 |  |  |
| GCCACACAUGAGGAUCACCCAUGUGAGGAUAUCAUGCUUCGUAGUAAACUACGAAGUGUGAGAAGGCACAUGGC | 33.4 | 155 |  |  |
| GUCAGCUCGUGAGGAUAUACAACACUGCUUCGGCGGUGUAUUAAGAUCACAUGAGGAUCACCCAUGUAGAAGGCACGAGCUGAU | 13.1 | 249 |  |  |
| UCCGGGUGCCAGAAGGGAGAUGGUUCGGAGGUCUCAGGAUAUGGCACAUGAGGAUCACCCAUGUGUUUACGUAAUUACAUGAGA | 20.9 | 21.6 |  |  |
| AAAAAACAUGAGGAUCACCCAUGUGAGGAUAUCGAAAAGUCAAAGAAAAAGACGAAAACGAGAAGGCACAAAAA | 53.8 | 65.8 |  |  |
| AAUUAUUUUUGAGGAUAUGGUAGUGAAACACUACCAGAAGGCGGAAUAAACAUGAGGAUCACCCAUGUGAGCCUGAUGCUUAUG | 22 | 42.6 |  |  |
| AACAAACAUGAGGAUCACCCAUGUGAGGAUAUCGGAUGUACAGCGCAAUUAGAAUUAACGAGAAGGCACACUUA | 30.6 | 29.1 |  |  |
| CUUCUGUGAGGAUAUUAGUAGUAAAUAAAUAAAAUUAUUACUGAGAAGGCACAUGAGGAUCACCCAUGUUCCUC | 35.1 | 392 |  |  |
| AAGGUACGAGGAUAUACAUAGAUACAGACACAUGUUCAAGUACAUGAGGAUCACCCAUGUAGAAGGCGUAUAUA | 38.7 | 160 |  |  |
| AUCAUGUCAGGAUAUCGUGCAGCUACCGAAAGGUAGCUGCACGAGAAGGGACAUGAGGAUCACCCAUGUAUGAA | 221 | 117 |  |  |
| UAUUAGUAAGGAUAUCUCGUCAUGGACGUGAGUCCAUGACGAGAGAAGGUACAUGAGGAUCACCCAUGUUCAUU | 15.9 | 18.3 |  |  |
| GUCAGCUCGUGAGGAUAUACAUGUGCUGGAAACAGCACUAAAGUUUUCACAUGAGGAUCACCCAUGUAGAAGGCACGAGCUGAU | 15.8 | 35.2 |  |  |
| UGAUAGGACAGAGGAUAUGCGUAUAGUUACCUCUACAUGAGGAUCACCCAUGUAGAAGGCUGUCCUAUCUAAGUCGGAAACGAC | 5.8 | 5.61 |  |  |
| CACGGAUAGUAGAAGGGUGACAUGAGGAUCACCCAUGUACACAUGCGUAUUAAAGUAUGUGAUACACAGGAUAUACUAUCCGUG |  |  | 76.3 | 321 |
| UUGGACGUCGUAGGAUAUGUAGGAUAUUCCUACAUGAGGAUCACCCAUGUUGACAUGGAACAAGGACAGAAGGACGAUGUCCAU |  |  | 493 | 17.4 |
| AUUAUUUUCGAAGGAUAUGGAUACAUGAGGAUCACCCAUGUAUAAAAUGAGAUCUAUUAUAUGAUCCAGAAGGUCGUUGUUUAU | 35.6 | 68.8 |  |  |
| CUCAUGAGAGGAUAUACAUGAGGAUCACCCAUGUUCUUAUCUCGUCGGGCUCCAUUACGUAGAAGGCUCAUUUG | 29.4 | 46.9 |  |  |
| GUAGAGUAAGGAUAUGCUGAAUAGGAUAGAAUGGUUAGAAAGCAGAAGGUACAUGAGGAUCACCCAUGUAAUGU | 23.2 | 21.2 |  |  |
| UGAUAACAUGUAGGAUAUGCAGCAUUGACCACUGCAGAAGGACAUGAGGAUCACCCAUGUAGUUGUACUAUGGGAUCACGCAAU | 419 | 194 |  |  |
| AUCCGGCGUGUAGGAUAUGGAACCGAUUAGGAUCCAGAAGGACAUGAGGAUCACCCAUGUACAUGUAAACAGUCAUCACCGGAA | 10.9 | 65.3 |  |  |
| AACAUGGUACAGAAGGGCAAUUUAUUUAAUUAUUAUUUAGAACAGCAUUGCAGGAUAUGUUUAACAUGAGGAUCACCCAUGUAC |  |  | 70.4 | 13.8 |
| AGGCGGGUAGGAUAUAUUUUCGUCAACAUGAGGAUCACCCAUGUGUCCUGAAGUGAUAUCAUAGAAGGGCCCAGCU | 25.4 | 33.8 |  |  |
| CACUGCAUGUAAGGAUAUCGACUGGAUAACAGUCGAGAAGGUACAUGAGGAUCACCCAUGUAAGCAGUGAAUAAUAAUAAUAAU | 13.2 | 25.2 |  |  |
| CGUGUUGACGAAGGAUAUGGAUACAUGAGGAUCACCCAUGUUUAAUUUGUGAUUUUGUUAAAGUACCAGAAGGUCGAAUACACG | 142 | 118 |  |  |
| GUGCUUGUCGGAGGAUAUGGUUACAUGAGGAUCACCCAUGUUAUGCUUGGUUACUUGUUUAGUUUCCAGAAGGUCGAUUGGUUG | 69.6 | 132 |  |  |
| GCAGGGUAUGAGAAGGCAUAAUUUAUCUAACCACAUGAUUACAUGAGGAUCACCCAUGUUUCCAAUGAGGAUAUCAUACCGUGC | 8.05 | 7.54 |  |  |

| Sequence | apparent Kd [1] [nM] | apparent Kd [2] [nM] | apparent Kd [3] [nM] | apparent Kd [4] [nM] |
| --- | --- | --- | --- | --- |
| GUAUUUAGAUAAGGAUAUAAGUCUAUGACAUGAGGAUCACCCAUGUGUGUUUUAGAAGGUAUUUGGGUAAUAUUGUUACAGUAA |  |  | 29.6 | 21.3 |
| GGGACGAAAGUCGAACGAUGUAGCAGAAGGACAUGAGGAUCACCCAUGUCAGCUGUAACAGCCAUGUAGGAUAUGCUACAUCCC | 4.61 | 5.96 |  |  |
| GGAGCCGGCACGGAGGAUAUUCAUAUUAAAACAUGAGGAUCACCCAUGUAGGCCAGAAGGCCUUGGGAGAAGGCCGAUCGGCUCG |  |  | 450 | 29.7 |
| UCAGGCUUCGAGAAGGACAUGAGGAUCACCCAUGUUAACAUGAAGCAGCCGUGAGGCUGCAUCAUGUAGGAUAUCGGAGUCUGC | 5.44 | 6.09 |  |  |
| UGCAUGCUAGGAUAUACGGGACAUUAGGGUUUGUCGUGUGGACAUGAGGAUCACCCAUGUAGAAGGAGCGUGCU | 49.5 | 207 |  |  |
| AUACCACGAGGAUAUCGACUAUACCACAUGAGGAUCACCCAUGUUAUCCAUGUUUCGUUUCGAGAAGGCGUGGGUU | 39.1 | 33.9 |  |  |
| UCUAUGAAGAUUCGUCAAUACAGUUAGGAUAUGAGAUACAUGAGGAUCACCCAUGUGCAUGUGGAUUAGAAGGAACAAUUAUCU | 33.2 | 30.8 |  |  |
| UGGUACUACGGAGGAUAUCAUGUAUAUACAUGAGGAUCACCCAUGUCGUACGAGAGUACGGAGAUUGAGAAGGCCGUAGUACCU |  |  | 38.7 | 16.2 |
| AAAGAAAACAUAGGAUAUGUAACAUGAGGAUCACCCAUGUAUACCUCGUAAGAGAUGAUGGAUGGACAGAAGGAUGAUCUCAGG |  |  | 140 | 214 |
| GCUGUCGCAUGAGGAUAUGGUCAGCUUUGCUGACCAGAAGGCAUGUCAAUAGACAUGAGGAUCACCCAUGUAGUUUGGGCGGCU |  |  | 985 | 99.2 |
| AAAUCAGUAGGAUAUACGAUUUUAUGCUAGAUAGAGGAGCCACAUGAGGAUCACCCAUGUAGAAGGACUAGAUA | 17.1 | 19.9 |  |  |
| UUAUAUAAGGUGUAGCUAGACAUGCAAGAAGGGUGAAGAACAUGAGGAUCACCCAUGUAGACGGUACAGGAUAUUGAUUGACGA |  |  | 340 | 166 |
| GGGCCCGGAGGAUAUACAUGAGGAUCACCCAUGUACCCGGGUUUUAUUGGGCCCGGGUGUAGAAGGCCGGGCCC | 13.1 | 14.8 |  |  |
| AAAACGUGAGGAUAUACAUGAGGAUCACCCAUGUGAAACAGGAAAAACUGAAAGAAAAGUAGAAGGCACGAAAA | 33.4 | 50.1 |  |  |
| ACAUGAGGAUCACCCAUGUAUACAUAGGAUAUUGAGGAUCAGGGAUGUUUUACAGGAUAUGUCUACGAGAAGGAUGCAAGUACA |  |  | 33.5 | 28.6 |
| GGUACUCAAAGAGUACCAAUACGAACAUGAGGAUCACCCAUGUAGGAUAUGAAAACGCCGGAGUAGCAGAAGGACAUGUGCCUA | 11.4 | 11.1 |  |  |
| GCCUUAUCGGUCAGGAUAUACACUUGUUAGUUGUUGUAGAAGGGACAUGAGGAUCACCCAUGUACAUUACAUUG | 23.2 | 58.5 |  |  |
| AUUAUGAAUGCAGGAUAUGAUUAACAUGAGGAUCACCCAUGUGGUGUUGUGAGUAAGGAGAGUGAUCAGAAGGGCAUUUUUUUU |  |  | 593 | 585 |
| UGUUGUAUUACAGGAUAUCUAUUAGUUAUAUUUAGAGAAGGGUAUUCACAUGAGGAUCACCCAUGUAUAUACGAGGAAGUUGUG |  |  | 54.6 | 61.9 |
| ACCUCACACGUCAGGAUAUGCCUGCGGAUAUGCGGGUAGAAGGGACAUGAGGAUCACCCAUGUCUUUCGUGAUU | 15.8 | 21.1 |  |  |
| AAAAAUGGAGGAUAUACAUGAGGAUCACCCAUGUGUGGCCAUACUAUGUGCUCGUCAGGUAGAAGGCCAAAAAA | 28.7 | 46 |  |  |
| UGGUACUAGGGAGGAUAUGGGACGAUACAUGAGGAUCACCCAUGUUUAAGAAUGCCGAGAGGCAACUAGAAGGCCCUAGUACCU |  |  | 494 | 21.7 |
| AAGGACUGAAUAAUAAGUAGAAAUACAUGAGGAUCACCCAUGUAGGAUAUCGUCAGGAAUACUGACGAGAAGGACAUACAGUCC | 13.6 | 16.7 |  |  |
| ACAUGAGGAUCACCCAUGUAGAUACUAGAAGGGUAAGACUAGUAGUUACAUGACGACCAAGCAUUACAGGAUAUAGGAAUUGGA |  |  | 81.2 | 39.2 |
| GUAGUUAGUAAAGGAUAUUAGUGUGUGUAAUAUUGAGAAGGUUACAUGAGGAUCACCCAUGUGAUCAAUCACUGUUAAGGUUGC | 6.6 | 6.42 |  |  |
| AAUCCACAUGAGGAUCACCCAUGUGAGGAUAUGAUACUAUGUACUUCGGUACAUAGUAUCAGAAGGCACGGAUC | 33.2 | 50.4 |  |  |
| GCUGGUCGAGGAUAUACAUGACGUGCUUCGGCACGAGGUCUACAUGAGGAUCACCCAUGUAGAAGGCGACCAGC | 30.8 | 225 |  |  |
